Experimental data published in ChEMBL document CHEMBL2086235, “A novel thiazolidine compound induces caspase-9 dependent apoptosis in cancer cells” (Bioorg Med Chem, 2012).
The source made the active and inactive calls. No cut-off for these calls is given here.

Columns and labels:
HepG2 [1] = test: Increase in caspase-9 activation in human HepG2 cells at 10 uM incubated for 12 hrs in presence of caspase-3 inhibitor z-DEVD-fmk by Caspase Glo assay; type: functional, cell-based
Method in brief: (§1)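 HepG2 pre-incubated 24 h at 37 °C with 50 μM of the named caspase inhibitor peptide or DMSO. Medium then replaced with fresh medium holding the same inhibitor plus compound. Caspase activity read by Caspase-Glo luminescence after 12 h. Values normalized to inhibitor-only wells without compound. Two independent experiments in duplicate; t-test.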

[2] = Cytotoxicity against human FOCUS cells incubated for 72 hrs by SRB assay; type: functional, cell-based
Method in brief: (§2)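 Cells grown in DMEM with 10% FCS, 2 mM L-glutamine, NEAA and antibiotics at 37 °C, 5% CO2, then seeded at 1000–5000 cells/well and grown 24 h. Compounds were added from DMSO for 72 h, following NCI guidelines. Cells were fixed in cold 10% TCA for 1 h at 4 °C and stained with 0.4% SRB in 1% acetic acid for 10 min. Bound dye was dissolved in 10 mM Tris and absorbance read at 515 nm.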

HCT-116 [3] = test: Cytotoxicity against human HCT116 cells incubated for 72 hrs by SRB assay; type: functional, cell-based; details: HCT-116, 72 h; method in brief: as §2
HepG2 [4] = test: Induction of apoptosis in human HepG2 cells assessed as DNA fragmentation at 10 uM incubated for 48 hrs by TUNEL assay; type: functional, cell-based
Method in brief: (§3)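 Cells grown overnight on coverslips, then exposed 48 h. Fixed in cold methanol; TUNEL done with an in situ cell death detection kit. Nuclei counterstained with Hoechst 33258 (3 μg/mL, 5 min, dark) and viewed by fluorescence microscopy.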

CAMA-1 [5] = test: Cytotoxicity against human CAMA1 cells incubated for 72 hrs by SRB assay; type: functional, cell-based; details: CAMA-1, 72 h; method in brief: as §2
Huh-7 [6] = test: Induction of apoptosis in human HuH7 cells assessed as DNA fragmentation at 10 uM incubated for 48 hrs by TUNEL assay; type: functional, cell-based; method in brief: as §3
Huh-7 [7] = test: Induction of caspase-9 cleavage in human HuH7 cells at 2.5 to 5 uM incubated for 6 to 24 hrs by Western blot; type: functional, cell-based
Method in brief: (§4)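 Huh7 treated with compound or DMSO for 6, 12 or 24 h. Lysates quantified by Bradford and heat-denatured. Blotted onto nitrocellulose and probed with antibodies to cleaved caspase-9, cleaved caspase-3 and caspase-8 (1:500, overnight at 4 °C). Bands quantified by densitometry and normalized to actin.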

Huh-7 [8] = test: Growth inhibition of human HuH7 cells incubated for 48 hrs by Giemsa staining; type: functional, cell-based
Method in brief: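 Cells grown overnight, compound added from DMSO solution, then incubated 48 h more. Attached cells stained with Giemsa and photographed; qualitative read-out.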

Huh-7 [9] = test: Cell cycle arrest in human HuH7 cells assessed as subG1/G1 phase accumulation at 5 uM incubated for 12 hrs to 24 hrs by propidium iodide staining based flow cytometry; type: functional
Method in brief: (§5)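 Cells seeded 100,000-200,000 per dish, grown 24 h, then held a further day in starvation medium (1% FBS, 1% P/S, 1% NEAA in DMEM). Treated with compound or DMSO, harvested by trypsinization, fixed in ice-cold 70% ethanol at 4 °C. Stained 40 min at 37 °C in the dark with propidium iodide, RNase A and Triton X-100 in PBS. G1 = 2N, G2 = 4N; >4N cells gated out.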

[10] = Cell cycle arrest in human Mahlavu cells assessed as subG1/G1 phase accumulation at 5 uM incubated for 12 hrs to 24 hrs by propidium iodide staining based flow cytometry; type: functional; method in brief: as §5
BT-20 = test: Cytotoxicity against human BT20 cells incubated for 72 hrs by SRB assay; type: functional, cell-based; details: BT-20, 72 h; method in brief: as §2
[11] = Cytotoxicity against human MV cells incubated for 72 hrs by SRB assay; type: functional, cell-based; method in brief: as §2
CAMA-1 [12] = test: Induction of cell death in human CAMA1 cells at 0.02 uM incubated for 72 hrs by real-time cell analysis; type: functional, cell-based
Method in brief: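 Cells (1000-5000/well) on impedance plates monitored by real-time cell analysis. Treated about 24 h after seeding, in log phase, and followed 72 h against DMSO controls. Inhibition (%) = (1 − CI treated/CI DMSO) × 100. At least three repeats.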

MFE-296 = test: Cytotoxicity against human MFE296 cells incubated for 72 hrs by SRB assay; type: functional, cell-based; details: MFE-296, 72 h; method in brief: as §2
Huh-7 [13] = test: Induction of apoptosis in human HuH7 cells assessed as cytochrome c release at 10 uM incubated for 48 hrs by immunostaining; type: functional, cell-based
Method in brief: (§6)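 After 48 h exposure, coverslip-grown cells fixed in 4% paraformaldehyde, permeabilized in ice-cold acetone, blocked in 3% BSA 1 h at 37 °C. Anti-cytochrome c monoclonal applied overnight at 4 °C, then FITC anti-mouse secondary 1 h at room temperature. Diffuse cytoplasmic staining scored by fluorescence microscopy.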

HepG2 [14] = test: Increase in caspase-8 activation in human HepG2 cells at 10 uM incubated for 12 hrs in presence of 50 uM caspase-3 inhibitor z-DEVD-fmk by Caspase Glo assay; type: functional, cell-based; method in brief: as §1
HCT-116 [15] = test: Induction of cell death in human HCT116 cells at 2.5 to 40 uM incubated for 72 hrs by SRB assay; type: functional, cell-based
Method in brief: (§7)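 Cells seeded and grown 24 h at 37 °C, then treated 72 h in triplicate. Fixed with cold 10% TCA 1 h at 4 °C, stained with 0.4% SRB in 1% acetic acid 10 min, washed in 1% acetic acid. Dye solubilized in 10 mM Tris base; absorbance read at 515 nm. Normalized to DMSO control and Tz; three independent experiments.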

Huh-7 [16] = test: Induction of caspase-3 cleavage in human HuH7 cells at 2.5 to 5 uM incubated for 6 to 24 hrs by Western blot; type: functional, cell-based; method in brief: as §4
HepG2 [17] = test: Increase in caspase-9 activation in human HepG2 cells at 10 uM incubated for 12 hrs by Caspase Glo assay; type: functional, cell-based
Method in brief: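 HepG2 pre-incubated 24 h at 37 °C with DMSO, then moved to fresh medium with compound. Caspase-9 activity read by Caspase-Glo after 12 h and normalized to untreated controls. Two independent experiments in duplicate.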

Huh-7 [18] = test: Induction of cell death in human HuH7 cells at 2.5 to 40 uM incubated for 72 hrs by SRB assay; type: functional, cell-based; method in brief: as §7
FOCUS [19] = test: Induction of apoptosis in human FOCUS cells assessed as cytochrome c release at 10 uM incubated for 48 hrs by immunostaining; type: functional, cell-based; method in brief: as §6
HepG2 [20] = test: Increase in caspase-8 activation in human HepG2 cells at 10 uM incubated for 12 hrs in presence of 50 uM caspase-9 inhibitor z-LEHD-fmk by Caspase Glo assay; type: functional, cell-based; method in brief: as §1
MCF7 [21] = test: Cytotoxicity against human MCF7 cells incubated for 72 hrs by SRB assay; type: functional, cell-based; details: MCF7, 72 h; method in brief: as §2
HepG2 [22] = test: Increase in caspase-9 activation in human HepG2 cells at 10 uM incubated for 12 hrs in presence of caspase-8 inhibitor z-IETD-fmk by Caspase Glo assay; type: functional, cell-based; method in brief: as §1
MCF7 [23] = test: Induction of cell death in human MCF7 cells at 2.5 to 40 uM incubated for 72 hrs by SRB assay; type: functional, cell-based; method in brief: as §7
Huh-7 [24] = test: Cytotoxicity against human HuH7 cells incubated for 72 hrs by SRB assay; type: functional, cell-based; details: Huh-7, 72 h; method in brief: as §2
HepG2 [25] = test: Induction of apoptosis in human HepG2 cells assessed as cytochrome c release at 10 uM incubated for 48 hrs by immunostaining; type: functional, cell-based; method in brief: as §6
HepG2 [26] = test: Cytotoxicity against human HepG2 cells incubated for 72 hrs by SRB assay; type: functional, cell-based; details: HepG2, 72 h; method in brief: as §2
FOCUS [27] = test: Induction of apoptosis in human FOCUS cells assessed as DNA fragmentation at 10 uM incubated for 48 hrs by TUNEL assay; type: functional, cell-based; method in brief: as §3
Huh-7 (Homo sapiens) [28] = test: Induction of cell death in human Huh7 cells at 10 uM incubated for 72 hrs by real-time cell analysis
Huh-7 [29] = test: Induction of caspase-8 cleavage in human HuH7 cells at 2.5 to 5 uM incubated for 6 to 24 hrs by Western blot; type: functional, cell-based; method in brief: as §4
T47D = test: Cytotoxicity against human T47D cells incubated for 72 hrs by SRB assay; type: functional, cell-based; method in brief: as §2
Huh-7 (Homo sapiens) [30] = test: Induction of cell death in human Huh7 cells at 5 uM incubated for 72 hrs by real-time cell analysis

Compound: C#CC(=O)N1C(c2ccccc2)SC[C@H]1C(=O)OCC (mixture of isomers)
- Activity (HepG2 [1]): inactive
- IC50 [2]: 5.47 µM
- IC50 (HCT-116 [3]): 9.23 µM
- Activity (HepG2 [4]): Active
- IC50 (CAMA-1 [5]): 0.01 µM
- Activity (Huh-7 [6]): Active
- Activity (Huh-7 [7]): Active
- growth inhibition (GI) (Huh-7 [8]): Active
- Activity (Huh-7 [9]): Active
- Activity [10]: Active
- IC50 (BT-20): 1.6 µM
- IC50 [11]: 0.41 µM
- Activity (CAMA-1 [12]): inactive
- IC50 (MFE-296): 0.5 µM
- Activity (Huh-7 [13]): Active
- Activity (HepG2 [14]): inactive
- Activity (HCT-116 [15]): Active
- Activity (Huh-7 [16]): Active
- Activity (HepG2 [17]): Active
- Activity (Huh-7 [18]): Active
- Activity (FOCUS [19]): Active
- Activity (HepG2 [20]): inactive
- IC50 (MCF7 [21]): 4.7 µM
- Activity (HepG2 [22]): inactive
- Activity (MCF7 [23]): Active
- IC50 (Huh-7 [24]): 5.3 µM
- Activity (HepG2 [25]): Active
- IC50 (HepG2 [26]): 10 µM
- Activity (FOCUS [27]): Active
- Activity (Huh-7 (Homo sapiens) [28]): 100%
- Activity (Huh-7 [29]): inactive
- IC50 (T47D): 7.62 µM
- Activity (Huh-7 (Homo sapiens) [30]): 100%
